This is an account of results in ChEMBL document CHEMBL1153425, “Inhibitory effects of sesquiterpene lactones isolated from Eupatorium chinense L. on IgE-mediated degranulation in rat basophilic leukemia RBL-2H3 cells and passive cutaneous anaphylaxis reaction in mice” (Bioorg Med Chem, 2009).

Activity calls are given as the source filed them. No cut-off for these calls is given here.

The subject of test [1] is RBL-2H3. Put plainly: Inhibition of DNP/BSA-stimulated ERK1/2 phosphorylation in IgE-sensitized rat RBL2H3 cells after 10 mins by Western blot. In kind it is functional, cell-based. The procedure, abridged:
(§1)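 Compound-treated, IgE-sensitized RBL-2H3 cells are stimulated with DNP-BSA for 10 min and lysed in RIPA buffer with protease and phosphatase inhibitors. Lysate (20 µg protein) is run on SDS-PAGE and blotted to PVDF. Membranes are blocked with 5% milk/TPBS and probed with primary antibodies, then […] secondaries. Detection is by ECL chemiluminescence.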

Test [2] has as its system Radical scavenging activity. Kind of test: Antioxidant activity assessed as DPPH-radical scavenging activity at 10 uM. In kind it is functional. Background: Loss of DPPH colour is used to gauge radical scavenging.
Test [3] deals with RBL-2H3. Kind of test: Inhibition of DNP/BSA-stimulated histamine release in IgE-sensitized rat RBL2H3 cells at 5 to 10 uM after 30 mins by fluorimetry. In kind it is functional, cell-based. In outline:
(§2)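 RBL-2H3 cells are plated at 5×10^5 cells/ml, cultured 1 h, then sensitized 24 h with mouse anti-DNP IgE (0.45 µg/ml). After washes, cells sit in Siraganian buffer (pH 7.2; 5.6 mM glucose, 1 mM CaCl2, 0.1% BSA) at 37 °C for 10 min. They are pretreated with 5 or 10 µM compound at 37 °C for 30 min, then challenged with DNP-BSA (10 µg/ml) for 10 min. The reaction is stopped on ice and supernatant taken. Read-outs: β-hexosaminidase by 1 mM p-nitrophenyl-N-acetyl-β-D-glucosaminide in citrate pH 4.5, 37 °C 1 h, A405; histamine by n-butanol/chloroform extraction and o-phthalaldehyde fluorescence (ex 360/em 450), expressed as % inhibition relative to positive and negative controls. Values are mean ± SEM, n=10.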

The subject of test [4] is RBL-2H3. Kind of test: Inhibition of A-23187-stimulated beta-hexosamonidase release in IgE-sensitized rat RBL2H3 cells at 5 to 10 uM after 30 mins. In kind it is functional, cell-based.
The subject of test [5] is RBL-2H3. Kind of test: Inhibition of DNP/BSA-stimulated ratio of phospho-Akt to total-Akt level in IgE-sensitized rat RBL2H3 cells after 10 mins by Western blot. The format is functional, cell-based. The procedure, abridged: as §1
Background: Immunoblotting shows a protein as a band on a membrane.

The test system of test [6] is RBL-2H3. Put plainly: Inhibition of DNP/BSA-stimulated beta-hexosamonidase release in IgE-sensitized rat RBL2H3 cells at 5 to 10 uM after 30 mins by colorimetry. In kind it is functional, cell-based. In outline:
as §2

Test [7] has as its system RBL-2H3. Put plainly: Inhibition of DNP/BSA-stimulated p38MAPK phosphorylation in IgE-sensitized rat RBL2H3 cells after 10 mins by Western blot. The format is functional, cell-based. The procedure, abridged:
as §1

Test [8] concerns RBL-2H3. Kind of test: Inhibition of DNP/BSA-stimulated intracellular ROS release in IgE-sensitized rat RBL2H3 cells at 10 uM after 30 mins using CM-H2DCF-DA probe by fluorimetry. The format is functional, cell-based. In outline: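 IgE-sensitized RBL-2H3 cells (5×10^4/well) are loaded with 10 µM CM-H2DCF-DA for 30 min at 37 °C and washed with PBS. They are then exposed 30 min to 10 µM compound and stimulated with DNP-BSA (10 µg/ml). DCF fluorescence is read at ex 490/em 530 nm.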

In test [9] the test system is RBL-2H3. Kind of test: Inhibition of DNP/BSA-stimulated JNK1/2 phosphorylation in IgE-sensitized rat RBL2H3 cells after 10 mins by Western blot. In kind it is functional, cell-based. The procedure, abridged:
as §1

In test [10] the test system is RBL-2H3. Put plainly: Inhibition of DNP/BSA-stimulated intracellular calcium release in IgE-sensitized rat RBL2H3 cells at 10 uM after 30 mins by fluorimetry. The format is functional, cell-based. In outline: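 IgE-sensitized (0.45 µg/ml anti-DNP IgE, 24 h) RBL-2H3 cells at 5×10^4/well are loaded with Fluo-3 AM for 1 h. They are then incubated 30 min in loading buffer containing 10 µM compound. Ca2+ change after DNP-BSA (10 µg/ml) is read by fluorescence plate reader, ex 490/em 530 nm. Values are mean ± SEM, n=32.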
In general terms: Calcium flux is commonly read through the fluorescence of an indicator in the cells.

Take `C=C1C(=O)O[C@@H]2/C=C(\C)[C@@H](O)C/C=C(/C=O)C[C@@H](OC(=O)C(C)CC)[C@@H]12` (stereo not given in full): the outcome (with RBL-2H3 [1]; in test [2]; with RBL-2H3 [8]; with RBL-2H3 [9]) was inactive. Also, the outcome in the test with RBL-2H3 [3], in the test with RBL-2H3 [4], with RBL-2H3 [5], in the test on RBL-2H3 [6], in the test on RBL-2H3 [7] and in the test with RBL-2H3 [10] was Active.

`C=C1C(=O)O[C@@H]2/C=C(/C)[C@@H](OC(C)=O)C[C@H]3O[C@]3(C)C[C@@H](OC(=O)/C(=C/C)CO)[C@@H]12`: the outcome (in the test with RBL-2H3 [1]; in [2]; in the test on RBL-2H3 [8]; in the test on RBL-2H3 [9]) was inactive. Further, the result in the test on RBL-2H3 [5] and in the test on RBL-2H3 [7] was Active.

In the case of `C=C1C(=O)O[C@H]2/C=C(/C)[C@H](OC(C)=O)C[C@@H]3O[C@]3(C)C[C@@H](OC(=O)/C(=C/C)CO)[C@@H]12`, the outcome (in the test with RBL-2H3 [1]; in [2]; in the test with RBL-2H3 [8]; in the test with RBL-2H3 [9]) was inactive. The outcome in the test with RBL-2H3 [5] and with RBL-2H3 [7] was Active.

Regarding `C=C1C(=O)O[C@H]2/C=C(/C)[C@@H](OC(C)=O)C/C=C(\CO)C[C@@H](OC(=O)C(C)CC)[C@@H]12` (stereo not given in full), the outcome (in the test on RBL-2H3 [1]; in [2]; in the test on RBL-2H3 [8]; in the test with RBL-2H3 [9]) was inactive. In addition, the result in the test on RBL-2H3 [5] and in the test on RBL-2H3 [7] was Active.

As for `C=C1C(=O)O[C@H]2/C=C(/C)[C@@H](OC(C)=O)C/C=C(\C)C[C@@H](OC(=O)/C(=C/C)CO)[C@@H]12`, the result (in the test on RBL-2H3 [1]; in [2]; in the test on RBL-2H3 [8]; in the test on RBL-2H3 [9]) was inactive. Also, the result in the test with RBL-2H3 [5] and with RBL-2H3 [7] was Active.

For `C=C1C(=O)O[C@@H]2/C=C(\C)[C@@H](O)C/C=C(\C)C[C@@H](OC(=O)/C(=C\C)CO)[C@@H]12`, the result (with RBL-2H3 [1]; in test [2]; with RBL-2H3 [8]; with RBL-2H3 [9]) was inactive. Moreover, the outcome in the test with RBL-2H3 [5] and with RBL-2H3 [7] was Active.

As to `C=C1C(=O)O[C@@H]2/C=C(\C)C[C@H](O)/C=C(\C)C[C@@H](OC(=O)/C(=C\C)CO)[C@@H]12`, the outcome (with RBL-2H3 [1]; in test [2]; in the test on RBL-2H3 [8]; with RBL-2H3 [9]) was inactive. Further, the result in the test with RBL-2H3 [3], in the test with RBL-2H3 [4], with RBL-2H3 [5], in the test with RBL-2H3 [6], in the test on RBL-2H3 [7] and with RBL-2H3 [10] was Active.
